Reference: ChEMBL document CHEMBL4138133, “2,3-Dihydro-3β-methoxy Withaferin-A Protects Normal Cells against Stress: Molecular Evidence of Its Potent Cytoprotective Activity” (J Nat Prod, 2017)
The source made the active and inactive calls.

Tests used:
[1] = test system: TIG-3; test: Effect on mortalin expression level in human TIG3 cells at 0.3 to 3 uM by immuno fluorescence analysis; format: ADME, cell-based; conditions: tig-3, 3 µM
Outline: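 Methanol-fixed (chilled absolute methanol) TIG-3 fibroblasts treated with Wi-A or 3βmWi-A; immunofluorescence staining with antibodies, imaged by epifluorescence microscopy; signal quantitated from three independent experiments.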

[2] = test system: TIG-3; test: Cytoprotective activity against H2O2-induced oxidative stress in human TIG3 cells assessed as decrease in 53BP1 level at 0.6 uM pretreated with H2O2 for 2 hrs followed by compound addition by immuno fluorescence staining based analysis; format: functional, cell-based
Outline: (§1)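 TIG-3 fibroblasts (DMEM, 10% FBS, 37 °C) stressed with H2O2 (500 μM, 2 h) or UV (50 mJ/cm2), then recovered in compound-supplemented medium. Cells fixed in chilled absolute methanol and immunostained for the marker. Images taken by fluorescence microscopy and staining intensity quantified. Triplicate experiments.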

[3] = target: MAP kinase p38 (Homo sapiens) (UniProt O15264+Q15759+Q16539+P53778); test: Induction of p38 MAPK phosphorylation at Thr180/Tyr182 residues in H2O2 treated human TIG3 cells pretreated with H2O2 for 2 hrs followed by compound addition by immuno fluorescence staining based analysis; outline: as §1
[4] = test system: TIG-3; test: Effect on p21 WAF1 expression level in human TIG3 cells at 0.3 to 3 uM by immunoblot analysis; format: ADME, cell-based; conditions: tig-3, 3 µM
Outline: (§2)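 TIG-3 cells treated with compound, lysed in NP40 buffer (centrifuged 20 min, 4 °C); 10−20 μg protein immunoblotted for indicated proteins; band quantitation from three independent experiments, Student's t or Mann−Whitney test.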

[5] = target: RAC-alpha serine/threonine-protein kinase (Homo sapiens) (UniProt P31749); test: Induction of Akt phosphorylation at Ser473 residues in H2O2 treated human TIG3 cells at 0.6 uM pretreated with H2O2 for 2 hrs followed by compound addition by immunoblot analysis
Outline: (§3)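 TIG-3 cells stressed with H2O2 (500 μM, 2 h), then recovered in medium containing 0.3 or 0.6 μM compound. Lysed in NP40 buffer; 10−20 μg protein immunoblotted for pAkt Ser473, p-p38 Thr180/Tyr182, p-p44/42 Thr202/Tyr204, β-catenin, survivin, Bcl-2 or full-length PARP-1. Triplicate experiments.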

[6] = test system: TIG-3; test: Cytoprotective activity against UV irradiation-induced stress in human TIG3 cells assessed as increase in cell survival irradiated with 50 mJ/cm2 of UV radiations followed by compound addition measured after 2 days by crystal violet staining based assay; format: functional
[7] = test system: TIG-3; test: Cytotoxicity against human TIG3 cells assessed as induction of senescence at 70 to 72 population doubling at 0.5 uM; format: cell-based; conditions: tig-3, 0.5 µM
[8] = target: Mitogen-activated protein kinase 3 (Homo sapiens) (UniProt P27361); test: Induction of ERK1 phosphorylation at Thr202 residues in UV-irradiated human TIG3 cells using 50 mJ/cm2 of UV radiations followed by compound addition by immuno fluorescence staining based analysis; outline: as §1
[9] = test system: TIG-3; test: Cytotoxicity against human TIG3 cells assessed as cell death at 0.6 uM; format: cell-based; conditions: tig-3, 0.6 µM
Outline: (§4)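 Phase-contrast microscopy of morphology of control and treated normal human TIG-3 fibroblasts.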

[10] = test system: TIG-3; test: Induction of oxidative stress in human TIG3 cells assessed as increase in CARF expression level at 0.6 uM by immunoblot analysis; format: cell-based; conditions: tig-3, 0.6 µM; outline: as §2
[11] = test system: TIG-3; test: Cytoprotective activity against H2O2-induced oxidative stress in human TIG3 cells assessed as decrease in protein disulfide isomerase expression level at 0.6 uM pretreated with H2O2 for 2 hrs followed by compound addition by immuno fluorescence staining based analysis; format: functional, cell-based; outline: as §1
[12] = test system: TIG-3; test: Cytotoxicity against human TIG3 cells assessed as reduction in cell viability at 1 to 10 uM after 72 hrs; format: cell-based; conditions: tig-3, 72 h
Outline: (§5)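 Normal fibroblasts in DMEM/10% FBS at 37 °C given 0.15 to 50 μM compound for 48 or 72 h; viability determined; triplicate, mean ± SEM.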

[13] = test system: TIG-3; test: Cytoprotective activity against H2O2-induced oxidative stress in human TIG3 cells assessed as decrease in CARF level pretreated with H2O2 for 2 hrs followed by compound addition by immuno fluorescence staining based assay; format: functional, cell-based
[14] = test system: TIG-3; test: Induction of oxidative stress against human TIG3 cells assessed as increase in CARF mRNA levels by RT-PCR analysis; format: cell-based
Outline: (§6)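 Total RNA from treated TIG-3 cells; cDNA from 2 μg RNA; PCR 95 °C 10 min, 30 cycles (95 °C 45 s, 58 °C 1 min, 72 °C 45 s), 72 °C 10 min; products on 0.8% agarose, band densitometry; three independent experiments.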

[15] = test system: TIG-3; test: Decrease in Nrf2 expression level in human TIG3 cells at 0.3 to 3 uM by immunoblot analysis; format: ADME, cell-based; conditions: tig-3, 3 µM; outline: as §2
[16] = test system: WI-38; test: Cytotoxicity against human WI38 cells assessed as reduction in cell viability at 1 to 10 uM after 72 hrs; format: cell-based; conditions: wi-38, 72 h; outline: as §5
[17] = test system: TIG-3; test: Cytoprotective activity against etoposide-induced stress in human TIG3 cells assessed as increase in cell survival pretreated with etoposide for 24 hrs followed by compound addition measured after 2 days by crystal violet staining based assay; format: functional
[18] = target: Mitogen-activated protein kinase 1 (Homo sapiens) (UniProt P28482); test: Induction of ERK2 phosphorylation at Tyr204 residues in H2O2 treated human TIG3 cells at 0.6 uM pretreated with H2O2 for 2 hrs followed by compound addition by immunoblot analysis; outline: as §3
[19] = test system: TIG-3; test: Cytoprotective activity against UV irradiation-induced stress in human TIG3 cells assessed as increase in cell survival at 3 uM irradiated with 50 mJ/cm2 of UV radiations followed by compound addition measured after 72 hrs by crystal violet staining based assay; format: functional
[20] = test system: TIG-3; test: Effect on p53 expression level in human TIG3 cells at 0.3 to 3 uM by immunoblot analysis; format: cell-based; conditions: tig-3, 3 µM; outline: as §2
[21] = test system: TIG-3; test: Induction of oxidative stress in human TIG3 cells assessed as increase in GADD45alpha mRNA levels by RT-PCR analysis; format: cell-based; outline: as §6
[22] = target: Mitogen-activated protein kinase 3 (Homo sapiens) (UniProt P27361); test: Induction of ERK1 phosphorylation at Thr202 residues in H2O2 treated human TIG3 cells at 0.6 uM pretreated with H2O2 for 2 hrs followed by compound addition by immunoblot analysis; outline: as §3
[23] = test system: WI-38; test: Cytotoxicity against human WI38 cells assessed as inhibition of colony formation by crystal violet staining based assay; format: cell-based
Outline: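 500 cells/well seeded, cultured about 2 weeks with medium (control or compound-supplemented) renewed every fourth day; colonies fixed, stained, counted; triplicates, Student's t test.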

[24] = target: Mitogen-activated protein kinase 1 (Homo sapiens) (UniProt P28482); test: Induction of ERK2 phosphorylation at Tyr204 residues in UV-irradiated human TIG3 cells using 50 mJ/cm2 of UV radiations followed by compound addition by immuno fluorescence staining based analysis; outline: as §1
[25] = test system: TIG-3; test: Cytoprotective activity against H2O2-induced oxidative stress in human TIG3 cells assessed as increase in Bcl2 level at 0.6 uM pretreated with H2O2 for 2 hrs followed by compound addition by immunoblot analysis; format: functional, cell-based; outline: as §3
[26] = test system: TIG-3; test: Cytotoxicity against human TIG3 cells assessed as induction of morphological changes at 0.3 to 1.5 uM after 48 hrs by phase contrast microscopy; format: cell-based; conditions: tig-3, 48 h; outline: as §4

Measured: Activity

Mitogen-activated protein kinase 3 (Homo sapiens), sequence (P27361 whole entry): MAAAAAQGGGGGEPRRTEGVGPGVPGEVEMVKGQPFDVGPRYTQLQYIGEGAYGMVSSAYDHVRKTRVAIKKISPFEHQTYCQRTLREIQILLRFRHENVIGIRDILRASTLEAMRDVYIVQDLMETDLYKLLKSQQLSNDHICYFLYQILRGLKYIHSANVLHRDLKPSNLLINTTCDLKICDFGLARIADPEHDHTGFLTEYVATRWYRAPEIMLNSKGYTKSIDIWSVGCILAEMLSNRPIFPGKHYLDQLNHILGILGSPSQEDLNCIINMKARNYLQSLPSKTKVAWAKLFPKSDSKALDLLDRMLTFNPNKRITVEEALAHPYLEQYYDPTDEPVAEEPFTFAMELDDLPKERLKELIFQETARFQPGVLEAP
Mitogen-activated protein kinase 1 (Homo sapiens), sequence (P28482 whole entry): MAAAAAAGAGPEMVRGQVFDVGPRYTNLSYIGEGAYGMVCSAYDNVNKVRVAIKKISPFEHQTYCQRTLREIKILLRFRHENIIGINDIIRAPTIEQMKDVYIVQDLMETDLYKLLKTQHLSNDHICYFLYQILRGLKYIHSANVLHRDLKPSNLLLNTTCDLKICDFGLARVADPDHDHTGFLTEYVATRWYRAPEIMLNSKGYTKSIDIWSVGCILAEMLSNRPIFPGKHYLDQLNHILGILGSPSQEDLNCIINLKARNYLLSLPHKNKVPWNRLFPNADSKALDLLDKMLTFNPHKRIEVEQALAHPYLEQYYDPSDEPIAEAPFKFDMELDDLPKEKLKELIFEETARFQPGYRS
RAC-alpha serine/threonine-protein kinase (Homo sapiens), sequence (P31749 whole entry): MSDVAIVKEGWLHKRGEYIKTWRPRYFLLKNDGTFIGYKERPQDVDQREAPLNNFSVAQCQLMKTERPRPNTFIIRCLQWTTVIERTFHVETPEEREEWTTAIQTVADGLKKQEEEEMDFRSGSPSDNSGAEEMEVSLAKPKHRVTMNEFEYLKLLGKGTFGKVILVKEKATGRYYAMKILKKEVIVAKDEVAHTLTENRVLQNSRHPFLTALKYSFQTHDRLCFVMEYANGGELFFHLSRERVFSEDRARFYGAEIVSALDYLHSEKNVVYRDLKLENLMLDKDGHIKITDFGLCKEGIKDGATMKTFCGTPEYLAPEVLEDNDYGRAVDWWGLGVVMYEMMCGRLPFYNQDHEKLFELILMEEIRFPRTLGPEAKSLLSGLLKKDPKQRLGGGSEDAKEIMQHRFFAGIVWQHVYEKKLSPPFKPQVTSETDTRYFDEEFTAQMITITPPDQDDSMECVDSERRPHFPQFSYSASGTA

CO[C@H]1CC(=O)[C@]2(C)[C@H]3CC[C@]4(C)[C@@H]([C@H](C)[C@H]5CC(C)=C(CO)C(=O)O5)CC[C@H]4[C@@H]3C[C@H]3O[C@]32[C@H]1O
Non-Toxic: [1] | [4] | [7] | [9] | [10] | [12] | [14] | [15] | [16] | [20] | [21] | [23] | [26]
active: [2] | [3] | [5] | [6] Dose-dependent effect | [8] | [11] | [13] | [17] Dose-dependent effect | [18] | [19] | [22] | [24] | [25]
